Source: PubChem
Insulin prom act = TRM-6 insulin promoter activation. TRM-6 cells, insulin promoter eGFP reporter, imaging; plate-scaled: unstimulated 0, stimulated control 100. activation, % at 2 µM. actives 0.81% (n = 130,000);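 active means activation at 2 µM above a set limit, confirmed on inspection of the cell images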;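 further: share of cells whose green reporter signal exceeds an intensity cutoff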
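System – human fetal islet-derived TRM-6 cells with tamoxifen-inducible insulin promoter–eGFP reporter · Amount – 1,000 cells per well · Schedule – overnight tamoxifen, then two-day compound incubation at 37 °C · Detection – high-content imaging of fixed cells with Hoechst nuclear stain · Read-out – percent cells above green-intensity threshold, converted to percent activation versus plate controls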
Numbers without * were called inactive. Shown is part of a subset that was picked to be rich in hits.

SMILES	Insulin prom act
CC1=C(C(=O)Nc2ccc(F)cc2)C(c2ccc(C)o2)C2=C(CC(C)(C)CC2=O)N1 (stereo unspecified)	296
CCN(CC)c1ccc(N2C(=O)/C(=C/c3cccnc3)SC2=S)cc1	10
CC(NC(=O)Cn1cc(C(F)(F)F)ccc1=O)c1ccc(F)cc1 (stereo unspecified)	0
O=C(NCc1ccccn1)C(=O)NN=C1CCCCCCC1	8
Cn1nc(-c2ccccc2)c(CO)c1Oc1ccc(F)cc1	109
c1ccc(C2=Nc3cccnc3C(c3ccccc3)=NN2)cc1	6
O=C(NCc1cccnc1)c1nc(-c2ccc(C(F)(F)F)cc2)no1	300*
CCNC(=O)NC(=O)CN(C)c1ccccc1	-9
COc1cc(C2NC(=O)C(C#N)=C(S)N2c2ccccc2)ccc1OC(C)C (stereo unspecified)	192
CCCCC(CC)CNC(=O)Cn1c(=S)[nH]c2ncccc2c1=O (stereo unspecified)	-9
COc1ccccc1NC(=O)C1=C(C)Nc2nnnn2C1c1ccncc1 (stereo unspecified)	-8
Cc1c(OCc2ccc([N+](=O)[O-])cc2)ccc2c3c(c(=O)oc12)CCC3	194
CCOc1ccccc1NC(=O)C1CCN(C(=O)NCc2ccccc2)CC1	-7
CC(=O)c1cn(CC(=O)NCc2cccnc2)c2ccccc12	5
CCOC(=O)C(Oc1ccc2c(-c3ccccc3)cc(=O)oc2c1)c1ccccc1 (stereo unspecified)	-7
COc1ccc2c(C)cc(SCC(=O)Nc3ccc(Cl)cn3)nc2c1	7
COc1ccccc1OCc1ccc(C(=O)NC(C)(C)C)o1	50
Cc1ccc(NC(=O)CCSCCC(=O)Nc2ccc(C)c(C)c2)cc1C	3
Oc1cc2c(cc1CN1CCN(c3cccc(C(F)(F)F)c3)CC1)CCC2	82*
N#CCCn1cc(/C=C2\NC(=S)N(c3ccccc3)C2=O)c(-c2ccc(-c3ccccc3)cc2)n1	6
O=C(Cc1c2ccccc2nc2ccccc12)c1ccccc1	-61
Cc1sc(-c2ccncc2)nc1OC(=O)c1ccccc1	4
COC(=O)CCSCC(=O)N1N=C(c2ccc(Br)cc2)CC1c1cccc(OC)c1OC (stereo unspecified)	387*
Cn1c(CNC(=O)c2ccc(F)cc2)nc2ccccc21	0
Cc1cccc(-c2nnc(NC(=O)c3cccs3)s2)c1	2
SMILES	Insulin prom act
O=C1OC(N2CCN(C/C=C/c3ccccc3)CC2)c2ccccc21 (stereo unspecified)	-83
CCN(CCCNC(=O)C1CCC(=O)N1Cc1ccccc1Cl)c1cccc(C)c1 (stereo unspecified)	92*
CCCCNC(=S)NNC(=O)C12CC3CC(CC(C3)C1)C2	86*
COc1ccccc1N(C(=O)c1ccncc1)c1nc(-c2ccc([N+](=O)[O-])cc2)cs1	5
Cn1c(SCC(=O)Nc2ccc(N3CCOCC3)c(Cl)c2)nnc1-c1ccccc1	800*
Cc1ccc(-n2nnnc2SCC(=O)N2CCCCC2)cc1	3
Cn1c(CCN2CCOCC2)nc2cc(NC(=O)c3cccs3)ccc21	-8
Cn1c(=NC(=O)COc2ccccc2)sc2ccccc21	0
CC(=O)Nc1ccc(-n2cnnn2)cc1	512*
Cc1ccc(SCC(=O)Nc2ccc(S(N)(=O)=O)cc2)cc1	-9
Cc1noc(NS(=O)(=O)c2ccc(NC(=O)CCN3C(=O)c4ccccc4C3=O)cc2)c1C	6
O=C(Nc1nc2c(s1)CCc1ccccc1-2)c1ccco1	0
Cc1ccc(NC(=O)C(=O)NCCN2CCN(C(=S)Nc3ccccc3)CC2)cc1	9
FC(F)(F)c1cnc(-c2cnc(-c3cccnc3)nc2)c(Cl)c1	-2
COc1cc2c3nnc(-c4ccccc4)c-3cn(Cc3ccc(F)cc3)c2cc1OC	6
O=C1C2CC(O)CN2C(=O)N1c1ccccc1 (stereo unspecified)	0
Cc1oc(-c2ccccc2)cc1C(=O)Nc1ccc(N(C)C)cc1	-5
COC(=O)C1=CC(C(=O)c2cccs2)=NN(c2ccc(OC)cc2)C1C(=O)OC (stereo unspecified)	143
Cc1ccc(NC(=O)C(Cc2ccccc2)N2C(=O)C3C4CCC(C4)C3C2=O)cc1Cl (stereo unspecified)	-8
COc1ccc2c3c(cccc13)NN=C2C	-79
O=C(NN1C(=O)c2ccc(-c3ccc4c(c3)C(=O)N(NC(=O)c3cccnc3)C4=O)cc2C1=O)c1cccnc1	6
CNC(=O)/C(C#N)=C\c1ccc(CNS(=O)(=O)c2ccccc2)o1	3
CCOC(=O)C1CCCN(S(=O)(=O)c2cccs2)C1 (stereo unspecified)	462*
COc1ccc(C(=O)N/N=C/c2ccc(OC)c(OS(=O)(=O)c3ccccc3)c2)cc1	-5
Cc1ccc(S(=O)(=O)N2CCCCC2C(=O)O)cc1 (stereo unspecified)	0
COc1ccc2cc(Br)ccc2c1CC(=O)NC(C)(C)C	0
O=C(CNC(=O)c1ccc(Cl)cc1)NCC(F)(F)F	-5
CC(=O)Nc1ccc(NC(=O)Cn2cnc3c(cnn3C(C)(C)C)c2=O)cc1	431*
CC1CCN(c2ccccc2NC(=S)NC(=O)c2ccco2)CC1	230*
